Bioassay records deposited in PubChem by several laboratories.
ROMK mod: human ROMK K+ channel modulation, primary screen; Tet-inducible ROMK, thallium flux fluorescence; actives lie on both sides; B-score at 10 µM; 130,000 compounds, 2% hits;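 active = signal ratio slope over the read window, or its plate-corrected B-score, at least 3 SD from the plate mean, either direction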;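 also: B-score of the F/F0 ratio slope over 7 to 12 s after thallium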
NCF1 inh: inhibitors of human p47phox binding | p47phox/p22phox peptide binding, fluorescence polarization, 2 h | 220,000 compounds, 0.53% hits | inhibition, % at 24.7 µM;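 active = inhibition above about 30%, limit read from the data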;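 also: 0% = p47phox with labelled peptide and 100% = labelled peptide alone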
Target sequence (P14598 whole entry, looked up): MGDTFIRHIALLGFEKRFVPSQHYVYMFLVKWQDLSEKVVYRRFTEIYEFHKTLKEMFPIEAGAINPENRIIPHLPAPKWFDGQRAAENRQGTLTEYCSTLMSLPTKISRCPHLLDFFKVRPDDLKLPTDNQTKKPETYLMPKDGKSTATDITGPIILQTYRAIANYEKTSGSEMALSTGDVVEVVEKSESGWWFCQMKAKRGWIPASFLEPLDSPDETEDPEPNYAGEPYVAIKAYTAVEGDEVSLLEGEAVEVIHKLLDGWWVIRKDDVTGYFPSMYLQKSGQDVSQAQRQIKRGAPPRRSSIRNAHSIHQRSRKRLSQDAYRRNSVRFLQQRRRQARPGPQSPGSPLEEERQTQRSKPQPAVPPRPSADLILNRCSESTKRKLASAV
RBBP9 inhibitor: inhibitors of human serine hydrolase RBBP9. inhibition, % at 7.94 µM. AID 1515. O75884. 220,000 compounds, 0.2% hits. recombinant RBBP9, FP-Rh probe fluorescence polarization;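 active = inhibition above the campaign mean of all tested compounds plus 3 SD, cut at about 14% in these data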;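 also: plate controls were DMSO wells with RBBP9 for no effect and wells lacking RBBP9 protein for full effect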
Target sequence (O75884 whole entry, looked up): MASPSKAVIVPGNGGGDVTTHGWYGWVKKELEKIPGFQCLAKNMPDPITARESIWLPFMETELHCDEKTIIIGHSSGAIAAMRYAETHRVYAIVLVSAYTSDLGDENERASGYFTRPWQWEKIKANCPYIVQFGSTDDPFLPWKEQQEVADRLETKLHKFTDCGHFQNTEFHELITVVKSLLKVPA
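Controls: DMSO-treated enzyme wells and wells lacking RBBP9 | Material: RBBP9 protein | Technique: Fluorescence polarization | Replication: Single well per compound, no replicates | Buffer or medium: Tris-NaCl-Pluronic buffer, pH 8.0 | Timing: 30 min compound preincubation, 45 min probe labeling, 25 °C | Read-out basis: Percent inhibition from mP, scaled between DMSO and no-protein wells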
WT yeast gro inh: growth inhibition of WT yeast, mitochondrial fusion screen. mitochondrial fusion phenotypic screen, WT strain. inhibition, % at 10 µM. 190,000 compounds, 2.1% hits. AID 1362; in the data active = inhibition above about 58%; tested in S. cerevisiae
KCC2 mod: KCC2 (human) Cl- transport modulation; Q9H2X9; KCC2 cells, thallium flux FluoZin-2 fluorescence; B-score of Tl+ flux slope (higher = more flux/activation; lower = inhibition) at 10 µM; 190,000 compounds, 2.2% hits;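 active = thallium flux slope and its plate-corrected score both differing from the plate sample mean at a set confidence after two filtering rounds, in either direction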;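 also: slope of fluorescence scaled to starting intensity during 10 to 20 s after thallium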
14-3-3 Bad PPI: disrupts binding of bovine 14-3-3 zeta to phospho-Bad peptide. P63103. TR-FRET 14-3-3zeta/Dy647-pBad peptide displacement, 1 h. inhibition, % at 21.7 µM. 220,000 compounds, 0.71% hits. AID 781;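 active = inhibition above about 70%, limit read from the data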;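 also: 0% = full 14-3-3 plus peptide FRET controls and 100% = background without 14-3-3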
* marks the source's active call; other numbers are inactive results; nt = not tested or not shown; + = active, no number; [ ] = dose if it differs, or a comment. Shown are actives, neighbours in structure and some others; about 5.8% of the full set was active somewhere.

SMILES | ROMK mod | NCF1 inh | RBBP9 inhibitor | WT yeast gro inh | KCC2 mod | 14-3-3 Bad PPI
CNC(=S)NNC(=O)c1cccs1 | 0.18 | -14 | -8 | nt | 1.3 | -4
Cc1cccc(COc2ccc(/C=N/NC(=O)c3nnn(-c4nonc4N)c3COc3ccc(F)cc3)cc2)c1 | nt | -19 | -1 | nt | 1.4 | -1
CCn1c(=N)n(CC(O)c2ccco2)c2ccccc21 (centres undefined) | nt | -4 | 0 | 9 | 0.33 | -12
N=C(N)SCc1nc2ccccc2c(=O)n1-c1ccccc1Cl | nt | -6 | -3 | 9 | 0.14 | 18
Cc1ccc(C)c(NC(=S)Nc2cccc3cnccc23)c1 | 0.7 | 5 | 3 | 62* | -0.66 | -7
CCn1c(SCC(=O)N/N=C/C=C/c2ccco2)nc2ccccc21 | nt | -9 | -4 | 14 | -2.2 | -10
Cc1nn2c(NCc3ccccn3)c3c(nc2c1-c1ccccc1)CCC3 | nt | -4 | 8 | nt | -0.32 | -8
O=C(NCc1ccccc1)c1ccc(-c2ccccc2C(F)(F)F)o1 | -1.3 | -16 | -8 | 58* | -1.6 | -1
CC1CCN(c2c(NCC3CCC(C(=O)NC4CCCCCC4)CC3)c(=O)c2=O)CC1 (centres undefined) | 1 | -8 | -5 | nt | -0.47 | 86*
Cc1ccc(-c2nnc(N3CC(C)OC(C)C3)c3ccccc23)cc1 (centres undefined) | -0.17 | 3 | -7 | 1 | -2.7 | 75*
Nc1ncncc1-c1ccc2ccccc2c1 | nt | -10 | 6 | nt | nt | -3
Cc1noc(C(F)(F)F)c1C(=O)NNC(=O)c1cccc(C(F)(F)F)c1 | -0.001 | -4 | 0 | nt | 0.28 | -1
CCc1nnc(NCC(=O)N2CCc3ccccc32)s1 | nt | + | -11 | -5 | -0.23 | nt
COC(=O)c1cc(C(=O)Nc2ccc(S(N)(=O)=O)cc2)cc([N+](=O)[O-])c1 | 0.0035 | 18 | -10 | 5 | 0.9 | 3
O=C(O)CNc1ncccc1[N+](=O)[O-] | -0.5 | 50* | -4 | -10 | 1.6 | -4
COC(=O)C1=C(C)NC2=C(C(=O)CC(C)(C)C2)C1c1cn(Cc2ccc(Br)cc2)nc1-c1ccccc1 (centres undefined) | nt | -8 | -13 | 70* | 0.082 | -11
Fc1ccccc1NC(=S)Nc1ccc(CN2CCOCC2)cc1 | 1.2 | nt | 8 | 5 | 0.14 | -2
CCCn1c(=O)[nH]c(=O)c2c1nc(-c1ccc3c(c1)OCCO3)n2CCN1CCOCC1 | nt | -7 | -4 | -11 | -0.16 | 72*
NC1=NC(=O)/C(=C/c2cn(Cc3ccccc3)c3ccccc23)S1 | nt | -52 | -4 | -19 | -0.095 | -1
CN1CCN(CCCNC(=O)c2cc3c(-c4ccc(Cl)cc4)nn(C)c3s2)CC1 | nt | -15 | -12 | 13 | nt | 0
COc1cccc(NC(=O)C(NCC2CCCCC2)c2ccccc2)c1 (centres undefined) | 0.063 | -3 | 2 | 24 | -1.1 | 84*[fluorescence artefact?]
CCCCOC(=O)c1ccc(N=Nc2c(C)c(C#N)c(O)[nH]c2=O)cc1 | -1.7 | -7 | 1 | nt | 0.62 | -5
COc1cccc(-n2c(SCC(=O)O)nnc2-c2cccnc2)c1 | -2.3 | -4 | 3 | 21 | nt | 88*
COc1cccc(N2CCN(CC(=O)Nc3ccc(SC(F)F)cc3)CC2)c1 | nt | 0 | -13 | 63* | 0.18 | -4
CCOc1cc(CN2CCN(c3cccc(C(F)(F)F)c3)CC2)ccc1OC | -0.056 | 17 | 8 | 50 | -0.4 | 70*
SMILES | ROMK mod | NCF1 inh | RBBP9 inhibitor | WT yeast gro inh | KCC2 mod | 14-3-3 Bad PPI
CS(=O)(=O)c1nc(-c2ccc(Br)cc2)n[nH]1 | 1.3 | 2 | -11 | 14 | -3.5 | 9
O=C(Nc1ccc(S(=O)(=O)N2CCN(Cc3ccccc3)CC2)cc1)c1cnccn1 | nt | -24 | -11 | 60* | 0.18 | 0
NNC(=O)c1ccc(COCC(F)(F)F)cc1 | -0.043 | -1 | -9 | nt | 0.55 | -2
O=c1[nH]c2ccc(S(=O)(=O)Nc3ccc(-c4nnc5n4CCCCC5)cc3)cc2o1 | nt | 56* | 4 | -5 | 1.3 | -2
O=C1NCCCC2c3c(cc(Br)c(O)c3Br)OC12N1CCOCC1 (centres undefined) | -0.53 | -9 | 6 | -5 | nt | 1
Clc1ccc2c(N/N=C/c3cccc(Br)c3)ccnc2c1 | nt | 1 | -10 | 99* | 0.54 | 22
CCOC(=O)c1ccc2nc(C(F)(F)F)[nH]c(=O)c2c1 | nt | -8 | -1 | 4 | -0.012 | 77*
CN1N=C(c2ccc(F)c(F)c2)CSC1=NCc1ccccc1 | -1.5 | -8 | -10 | 69* | 1.3 | -13
O=[N+]([O-])c1ccc(C2=NN(c3ccccc3)C(c3ccco3)C2)cc1 (centres undefined) | -1.9 | 28 | -10 | nt | 1 | 4
CCN(CC)CCNC(=O)Cn1c(-c2ccccn2)nc2ccccc21 | 1 | -5 | 5 | 61* | 0.54 | -14
CCC(=O)NC(c1ccc(OC)c(OC)c1)c1cc(Cl)c2cccnc2c1O (centres undefined) | 0.56 | 40* | 1 | -8 | 0.054 | -8
CN1CCCCCC1C(=O)N1CCC(N2CCC(C(=O)N3CCOCC3)CC2)CC1 (centres undefined) | -1.1 | nt | 2 | 4 | 2.3 | 2
CC1Cc2ccccc2N1C(=O)COC(=O)CCc1nc2ccccc2c(=O)[nH]1 (centres undefined) | -1 | -4 | -3 | 0 | -0.94 | -12
Cc1ccc(NC(=O)c2ccc(OC(=O)COc3cccc(Cl)c3)cc2)cc1 | 0.26 | -22 | -2 | -1 | 0.9 | -5
Cc1ccc(Cn2ncc3c(N4CCN(c5ccccc5C)CC4)ncnc32)cc1 | nt | 0 | 1 | 65* | 0.12 | -10
CC(C)(C)c1ccc(C(=O)Nc2cccc([N+](=O)[O-])c2)cc1 | 0.46 | -3 | 1 | 62* | 0.053 | -5
COc1ccc(NC(=O)c2ccc(Cl)c(S(=O)(=O)N3CCc4ccccc4C3)c2)cn1 | 0.49 | -69 | -16 | 58* | -0.94 | -13
CCCc1nc2sc3c(c2c(=O)n1NC(=O)c1ccco1)CC(C)(C)OC3 | 1.7 | -4 | -2 | -12 | 0.17 | 10
Fc1cccc(Cn2cc(C(=S)N3CCCCC3)c3ccccc32)c1 | nt | -10 | -1 | 76* | 1.1 | -22
O=[N+]([O-])c1ccc2c(c1)ncn2-c1ccccc1 | nt | 2 | -3 | -1 | 0.12 | 10
O=[N+]([O-])c1ccc(O)c(/C=N/NC(=S)Nc2ccc(Cl)cc2Cl)c1 | 2.9* | -21 | -2 | nt | 9.2* | -11
C=CCNC(=S)NNC(=O)c1cccc(Br)c1 | -0.29 | -2 | -6 | -1 | 0.52 | -4
CCOC(=O)N1CCC(N2C(=O)c3ccccc3C2Nc2ccc(S(=O)(=O)N(CC)CC)cc2)CC1 (centres undefined) | 0.17 | -4 | -5 | 3 | 0.0067 | -5
O=C(C[n+]1cc(-c2ccc(Cl)cc2)n2c1CCC2)N1c2ccccc2Sc2ccccc21 | -2 | -39 | 2 | 8 | 0.095 | -5
Cn1c(=O)c2cc(S(=O)(=O)Nc3ccc4c(c3)OCO4)ccc2n(C)c1=O | nt | 65* | 4 | -7 | -0.8 | -28
